{"source": "paper PMC9284555", "about": "(Journal of Agricultural and Food Chemistry, 2022)", "key": {"[1]": {"type": "in vivo, human", "conditions": "for relative intensity (EGCG = 1): LC-MS intensity in human plasma after ingestion of catechin-rich tea; for AUC0–6h / T1/2 / Tmax: human plasma, oral catechin-rich beverage (135 mg EGCG), mean ± SD, n = 10", "summary_of_the_method": "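Ten healthy fasted men drank 350 mL of a beverage with 615 mg catechins (135 mg EGCG). Plasma was taken at 0.5–6 h, acid/ascorbate/EDTA-stabilised and stored at −80 °C. Samples went through solid-phase extraction with an ethyl gallate internal standard. Analytes were identified and quantified by Orbitrap LC–MS (calibration 1–500 ng/mL). Parameters came from noncompartmental analysis; mean ± SD.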"}, "[2]": {"system": "SULT1A1", "conditions": "inhibition of SULT1A1; cited from earlier work"}, "[3]": {"system": "COMT", "conditions": "inhibition of COMT; cited from earlier work"}, "[4]": {"system": "SULT1A3", "conditions": "inhibition of SULT1A3; cited from earlier work"}}, "data": [{"molecule": "O=C(O[C@@H]1Cc2c(O)cc(O)cc2O[C@@H]1c1cc(O)c(O)c(O)c1)c1cc(O)c(O[C@@H]2O[C@H](C(=O)O)[C@@H](O)[C@H](O)[C@H]2O)c(O)c1", "note": "[EGCG-4″-glucuronide]", "values": [{"measurement": "relative intensity (EGCG = 1)", "setting": "[1]", "result": 0.39}, {"measurement": "AUC0–6h", "setting": "[1]", "result": "198.9 ± 23.8", "unit": "nmol·h·L^–1"}, {"measurement": "T1/2", "setting": "[1]", "result": "1.5 ± 0.64", "unit": "h"}, {"measurement": "Tmax", "setting": "[1]", "result": "1.3 ± 0.26", "unit": "h"}]}, {"molecule": "O=C(O[C@@H]1Cc2c(O)cc(O)cc2O[C@@H]1c1cc(O)c(O)c(O)c1)c1cc(O)c(OS(=O)(=O)O)c(O)c1", "note": "[EGCG-4″-sulfate]", "values": [{"measurement": "relative intensity (EGCG = 1)", "setting": "[1]", "result": 0.76}, {"measurement": "AUC0–6h", "setting": "[1]", "result": "715.2 ± 127.1", "unit": "nmol·h·L^–1"}, {"measurement": "T1/2", "setting": "[1]", "result": "3.9 ± 1.5", "unit": "h"}, {"measurement": "Tmax", "setting": "[1]", "result": "2.5 ± 0.60", "unit": "h"}]}, {"molecule": "O=c1c(O)c(-c2ccc(O)c(O)c2)oc2cc(O)cc(O)c12", "note": "[quercetin]", "values": [{"measurement": "IC50", "setting": "[2]", "result": "0.41 to 13", "unit": "µM"}, {"measurement": "IC50", "setting": "[3]", "result": "0.9 to 8.5", "unit": "µM"}, {"measurement": "IC50", "setting": "[4]", "result": 7, "unit": "µM"}]}, {"molecule": "(E)GCG-dimethyl-sulfate [(E)GCG-diMe-sulfate]", "values": [{"measurement": "relative intensity (EGCG = 1)", "setting": "[1]", "result": 0.54}]}]}
